The test system of series [1] is OT, V1a, V1b, V2 receptors. To be noted: cited from earlier work.
Series [2] has as its system OT, V1a, V1b, V2 receptors. To be noted: cited from earlier work. The source holds these as a separate data set.
In series [3] the test system is OT, V1a, V1b, V2 receptors. Particulars: cited from earlier work. This is another data set of the same source.
Series [4] can be described thus: Human serum stability assay. It is filed as in vitro ADME. Put shortly:
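Peptides were spiked into human serum. Aliquots were withdrawn at 1, 2, 3, 4, 12, 24 and 48 h and analysed by RP-HPLC and LCMS.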

Series [5] deals with rat V1aR. To be noted: read-out: Ki at rat V1aR; ref Chini et al.([38]); cited from earlier work.
In series [6] the target is human V1aR. To be noted: read-out: Ki at human V1aR, cited from earlier work.
Series [7] has as its target human V2R. Particulars: read-out: Ki at human V2R; ref Chini et al.([38]); cited from earlier work.
The target of series [8] is rat V2R. To be noted: read-out: Ki at rat V2R; ref Chini et al.([38]); cited from earlier work.
The target in series [9] is mouse V2R. Particulars: read-out: Ki at mouse V2R; ref Chini et al.([38]); cited from earlier work.
Series [10] concerns the target T1, human OTR (Homo sapiens, UniProt P30559).
T1 sequence (P30559 1-389): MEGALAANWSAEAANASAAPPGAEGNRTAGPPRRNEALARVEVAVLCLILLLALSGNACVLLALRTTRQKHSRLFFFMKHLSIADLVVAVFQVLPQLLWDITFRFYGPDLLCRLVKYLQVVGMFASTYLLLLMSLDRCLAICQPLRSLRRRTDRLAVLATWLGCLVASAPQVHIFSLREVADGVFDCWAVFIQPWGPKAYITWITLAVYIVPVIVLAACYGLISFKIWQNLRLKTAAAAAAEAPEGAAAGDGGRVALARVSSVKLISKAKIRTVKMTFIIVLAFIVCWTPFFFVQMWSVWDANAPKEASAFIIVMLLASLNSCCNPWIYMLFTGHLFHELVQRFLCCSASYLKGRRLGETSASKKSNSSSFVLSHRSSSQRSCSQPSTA
To be noted: read-out: Ki at human OTR; ref Chini et al.([38]); cited from earlier work.

Series [11] concerns the target rat OTR. To be noted: read-out: Ki at rat OTR; ref Chini et al.([38]); cited from earlier work.
Series [12] addresses human V1bR. To be noted: read-out: Ki at human V1bR; ref Chini et al.([38]); cited from earlier work.
Series [13] deals with rat V1bR. To be noted: read-out: Ki at rat V1bR; ref Chini et al.([38]); cited from earlier work.
Where [14] appears, read: human, ref [37], [38], [41], [48], [49], [63], [96]–[99].
[15] abbreviates: mouse, ref [37], [38], [41], [48], [49], [63], [96]–[99].
The mark [16] stands for this setting: rat, ref [37], [38], [41], [48], [49], [63], [96]–[99].

Read-outs that look alike come from different tables or passages of the source.

Take `N=C(N)NCCC[C@H](NC(=O)[C@@H]1CCCN1C(=O)[C@@H]1CSSC[C@H](N)C(=O)N[C@@H](Cc2ccc(O)cc2)C(=O)N[C@@H](Cc2ccccc2)C(=O)N[C@@H](CCC(N)=O)C(=O)N[C@@H](CC(N)=O)C(=O)N1)C(=O)NCC(N)=O` [AVP, arginine-vasopressin]: the Selectivity entry in [1], in series [2] and in series [3] was “unselective” each time. The term half-life denotes how long it takes for the measured level to halve. `CC[C@H](C)[C@@H]1NC(=O)[C@H](Cc2ccc(O)cc2)NC(=O)[C@@H](N)CSSC[C@@H](C(=O)N2CCC[C@H]2C(=O)N[C@@H](CC(C)C)C(=O)NCC(N)=O)NC(=O)[C@H](CC(N)=O)NC(=O)[C@H](CCC(N)=O)NC1=O` [OT, Oxytocin] showed a half-life in series [4] of 12 h.

The Ki is the dissociation constant of the complex between target and ligand, obtained from inhibition or displacement. In the case of `COc1ccc(S(=O)(=O)N2c3ccc(Cl)cc3[C@](O)(c3ccccc3Cl)[C@@H]2C(=O)N2CCC[C@H]2C(N)=O)cc1OC` [SR49049], the Ki in series [5] was 2.2 nM. In the case of `COc1ccc(S(=O)(=O)N2c3ccc(Cl)cc3[C@](O)(c3ccccc3Cl)[C@@H]2C(=O)N2CCC[C@H]2C(N)=O)cc1OC` [SR49059], the Ki in series [6] (ref Chini et al.([38])) was 0.9 nM. Take `CCOc1ccc2c(c1)C1(CCC(OCCN3CCOCC3)CC1)C(=O)N2S(=O)(=O)c1ccc(C(=O)NC(C)(C)C)cc1OC` (stereo not shown) [SR121463]: the Ki in [7] was 4.1 nM; in [8], 1.5 nM; in series [9] it was 11.2 nM. Take `CCN(Cc1cccnc1)C(=O)c1ccc(Cl)c(C2(C)C(=O)N(Cc3ccc(OC)cc3OC)c3ccc(Cl)cc32)c1` (stereo not shown) [SSR126768]: the Ki in series [10] is 0.9 nM.

Turning to Atosiban, the Selectivity result in [1] (setting [14]) is recorded as “V1a preference”; in series [2] (setting [15]) it was “OT selective”; in series [3] (setting [16]), “unselective”. As for [Hmp1,Phe2,Ile3,Hgn4,Dab8]-VP [F-180], the Selectivity result in series [1] (setting [14]) is “V1a preference”; in series [3] (setting [16]), “unselective”. In series [6] (ref Chini et al.([38])), the Ki was 11.7 nM. As to “[Phe2,Ile3,Hgn4,Orn(iPr)8]-VP [FE 202158]”, in series [6] (selective agonist, ref [100], [101]), the Ki was 4.4 nM. On to [Thr4,Gly7]-OT [T4G7-OT], for which the Selectivity entry in [1] (setting [14]) is “OT preference”; in series [2] (setting [15]), “OT selective”; in series [3] (setting [16]), “OT selective”. For the same compound, the Ki in series [11] is 1 nM.

Consider d(CH2)5[D-Ile2,Ile4,Tyr9]-AVP, for which the Ki in series [6] (ref Chini et al.([38])) is 3.7 nM. With d(CH2)5[Tyr(Me)2]-AVP, the Ki in series [5] is 0.7 nM. For dDAVP, the inhibitory constant (Ki) in series [8] was 0.3 nM. Consider d[Cha4]-AVP, for which the Selectivity result in series [1] (setting [14]) is reported as “V1b selective”; in series [3] (setting [16]), “unselective”. In addition, the Ki in series [12] is 1.2 nM.

For the compound d[Leu4, Lys8]-VP, the Ki in series [13] was 1.2 nM.

These data come from PMC5892705 (Science signaling, 2017).
